Here are results for three molecules from ChEMBL document CHEMBL1125464, “1,3,6-trisubstituted indoles as peptidoleukotriene antagonists: benefits of a second, polar, pyrrole substituent” (J Med Chem, 1992).

One may read the Inhibition as how much of the control response was suppressed. A high value points to strong suppression. In general, Ki refers to the dissociation constant of the complex between target and ligand, obtained from inhibition or displacement. The low end stands for higher affinity, the high end for lower affinity.

Assay [1] relates to Cavia porcellus. As to the kind of experiment: Protection of conscious guinea pig lung function was determined by comparison of time required for the challenged animals to exhibit labored abdominal breathing after oral dose of 0.3 uM/kg. The format is functional. In outline: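 Conscious guinea pigs pretreated with indomethacin (10 mg/kg ip) and propranolol (5 mg/kg ip). Compound in PEG400 (<10% v/v)/PBS given orally 180 min before a challenge of up to 5 min with aerosolized 60 uM LTD4. Time to abdominal dyspnea scored blind. % protection is taken against vehicle controls; no end point by 300 s counts as 100%. Unpaired t test.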

Assay [2] is filed under the species Cavia porcellus. The assay is described as follows: Dissociation constant on guinea pig tracheal spirals utilizing LTE4 as agonist. The note with it: Trachea.
For assay [3], the species on record is Cavia porcellus. The assay is described as follows: Inhibition of LTE4 (8 nM) induced contraction of guinea pig tracheal spirals at a concentration of 0.33 uM. The format is functional, Trachea. In outline: (§1)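 Paired tracheal spirals at 37 °C in Krebs gassed with 95% O2/5% CO2 under 2 g tension, given repeated LTE4 challenges of 10 min. Compound or vehicle added 10 min before a third challenge. % inhibition = (2nd − 3rd response)/2nd × 100, corrected by subtracting the vehicle value. Paired t test, n ≥ 4.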

For assay [4], the species on record is Cavia porcellus. As to the kind of experiment: Inhibition of LTE4 (8 nM) induced contraction of guinea pig tracheal spirals at a concentration of 0.50 uM. The format is functional, Trachea. Summed up:
as §1

For assay [5], the species on record is Cavia porcellus. The assay is described as follows: Inhibition of LTE4 (8 nM) induced contraction of guinea pig tracheal spirals at a concentration of 1 uM. It is filed as functional, Trachea. Summed up: as §1
The species entered for assay [6] is Cavia porcellus. The assay is described as follows: Inhibition constant for the displacement of [3H]LTD4 on guinea pig lung parenchymal membranes. Details: species or system Lung parenchyma. Summed up: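 Membranes from perfused lungs of male Hartley guinea pigs (300-400 g) in PIPES pH 7.5 with 10 mM CaCl2, 10 mM MgCl2, 2 mM cysteine and 2 mM glycine. 1 nM 3H-LTD4 at 22 °C for 30 min; nonspecific binding with 2 uM LTD4. Filtration, then scintillation counting. IC50 by nonlinear least squares, Ki by Cheng-Prusoff; mean of two experiments in duplicate.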

As to `COc1cc(C(=O)NS(=O)(=O)c2ccccc2C)ccc1Cn1cc(C)c2ccc(NC(=O)CC3CCCC3)cc21`, the Protection with Cavia porcellus [1] was determined as 54%. Moreover, the Kb in the assay filed under Cavia porcellus [2] is 0.456 nM.
In the case of `CCCCOC(=O)Nc1ccc2ccn(Cc3ccc(C(=O)O)cc3OC)c2c1`, the results for the Inhibition in the assay listed under Cavia porcellus [3] and in the assay listed under Cavia porcellus [4] were 25% and 54%, respectively. This molecule showed a Kb in the assay listed under Cavia porcellus [2] of 155 nM.
As for `COc1cc(C(=O)O)ccc1Cc1cn(C)c2ccc(C(=O)NCC3CCCC3)cc12`, the Inhibition in the assay listed under Cavia porcellus [5] amounted to 33%. Also, the Ki in the assay filed under Cavia porcellus [6] is 422 nM.
